Assay results as given in ChEMBL document CHEMBL1126657, “Benzylamine antioxidants: relationship between structure, peroxyl radical scavenging, lipid peroxidation inhibition, and cytoprotection” (1993).
Converted amounts (≈) assume the structure as drawn. The source made the active and inactive calls. The rule behind the calls is not given here.

Test system: not listed separately
Experiment: percent inhibition of 2,2'-azobis(2-amidinopropane)dihydrochloride induced decay of (R)-phycoerythrin fluorescence emission
Format: functional
Set-up: concentration or dose not given beside the values
Settings: dose or concentration not given here
Method in brief: (§1)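 R-PE (4.5 × 10⁻⁸ M stock) was mixed with test agent (3 μM stock; 1 μM final) in 75 mM phosphate buffer pH 7.0 and equilibrated 5 min at 37 °C. AAPH (12 mM stock, freshly made) was then added. Fluorescence (ex 544, em 590 nm) was read every 5 min for 25 min and normalized to 0 min. Percent inhibition at 15 min = (sample − AAPH)/(control − AAPH) × 100, n = 4.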

SMILES	inhibition
CCCCCCCNCc1cc(OC)c(O)c(OC)c1.Cl	63.5%
CCCCCCOc1cc(CN(C)C)cc(OCCCCCC)c1O.Cl	17.6%
CCCCCCCCNCc1cc(OC)c(O)c(OC)c1.Cl	60.9%
CCCCCCCCCNCc1cc(OC)c(O)c(OC)c1.Cl	52.9%
CCCOC(=O)c1cc(O)c(O)c(O)c1 [PROPYL GALLATE]	40%
CCCCCCCOc1cc(CN2CCN(CCO)CC2)cc(OC)c1O.Cl.Cl	64.4%
CCCCCCCOc1c(O)cc(CN(C)C)cc1O.Cl	43.8%
CCCCCCCOc1cc(CN(C)C)cc(OC)c1O.Cl	62.5%
CCCCCCCOc1c(O)cc(CN2CCN(CCO)CC2)cc1O.Cl.Cl	60.3%
CCCCCCCOc1cc(CN(C)C)cc(OCCCCCCC)c1O.Cl	7.2%

Species on record: Rattus norvegicus
Experiment: Percent viability of rat hippocampal neurons exposed to hydrogen peroxide (50 uM) in the presence of the test agent (5 uM)
Format: functional
Settings: not given
Method in brief: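 Primary rat hippocampal neuron cultures were given test agent (5 μM) and exposed for 15 min to H2O2 (50 μM). Survival was scored by vital dye staining 18 h later. n = 3 cultures prepared on different days, mean ± SD.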

SMILES	Cell viability
CCCCCNCc1cc(OC)c(O)c(OC)c1.Cl	29%
CCCCCCNCc1cc(OC)c(O)c(OC)c1.Cl	42.6%
CCCCCCCNCc1cc(OC)c(O)c(OC)c1.Cl	48.3%
CC(C)Oc1cc(CN(C)C)cc(OC(C)C)c1O.Cl	35.8%
CCNCc1cc(OC)c(O)c(OC)c1.Cl	3.1%
CCCCNCc1cc(OC)c(O)c(OC)c1.Cl	17.1%
COc1cc(CN(C)C)cc(OC)c1O.Cl	5.2%
CCCCCCOc1cc(CN(C)C)cc(OCCCCCC)c1O.Cl	73.1%
CCN(CC)Cc1cc(OC)c(O)c(OC)c1.Cl	3.7%
CCCCOc1cc(CN(C)C)cc(OCCCC)c1O.Cl	35.8%
CCCCCCCCNCc1cc(OC)c(O)c(OC)c1.Cl	59.8%
CCCCCCCCCNCc1cc(OC)c(O)c(OC)c1.Cl	47.1%
CC(C)Oc1cc(CN2CCN(CCO)CC2)cc(OC(C)C)c1O.Cl.Cl	45.3%
COc1cc(CN(CC(C)C)CC(C)C)cc(OC)c1O.Cl	28.7%
CNCc1cc(OC)c(O)c(OC)c1.Cl	7.5%
CCCCCNCc1cc(OC(C)C)c(O)c(OC(C)C)c1.Cl	42.8%

SMILES	Cell viability
CCCCCN(CCCCC)Cc1cc(OC)c(O)c(OC)c1.Cl	35.5%
CCCOc1cc(CN(C)C)cc(OCCC)c1O.Cl	31.3%
CCCCCCCOc1cc(CN2CCN(CCO)CC2)cc(OC)c1O.Cl.Cl	63%
CCCCCCCOc1c(O)cc(CN(C)C)cc1O.Cl	47%
CCCCCCCOc1cc(CN(C)C)cc(OC)c1O.Cl	44%
CN(C)Cc1cc(OC2CCCC2)c(O)c(OC2CCCC2)c1.Cl	28.9%
CCCCCOc1cc(CN(C)C)cc(OCCCCC)c1O.Cl	51.2%
CCC(CC)Oc1cc(CN(C)C)cc(OC(CC)CC)c1O.Cl	15.2%
CCCNCc1cc(OC)c(O)c(OC)c1.Cl	13.3%
CCOc1cc(CN(C)C)cc(OCC)c1O.Cl	14.7%
CCCN(CCC)Cc1cc(OC)c(O)c(OC)c1.Cl	5.4%
CCCCCCCNCc1cc(OC(C)C)c(O)c(OC(C)C)c1.Cl	43.5%
CCCCCCCOc1c(O)cc(CN2CCN(CCO)CC2)cc1O.Cl.Cl	50.3%
CCCCCCCOc1cc(CN(C)C)cc(OCCCCCCC)c1O.Cl	75.7%
CCCCN(CCCC)Cc1cc(OC)c(O)c(OC)c1.Cl	26.4%

Test system: Rattus norvegicus
Experiment: Hypotensive effect in anesthetized normotensive rat expressed as effective dose
Format: functional
Settings: not given

SMILES	ED20
CCCCCCOc1cc(CN(C)C)cc(OCCCCCC)c1O.Cl	0.36 mg/kg
CCCCOc1cc(CN(C)C)cc(OCCCC)c1O.Cl	1 mg/kg
CCCCCNCc1cc(OC(C)C)c(O)c(OC(C)C)c1.Cl	> 1 mg/kg
CCCCCN(CCCCC)Cc1cc(OC)c(O)c(OC)c1.Cl	> 1 mg/kg
CCCOc1cc(CN(C)C)cc(OCCC)c1O.Cl	1 mg/kg
CCCCCCCOc1cc(CN2CCN(CCO)CC2)cc(OC)c1O.Cl.Cl	> 1 mg/kg
CCCCCCCOc1cc(CN(C)C)cc(OC)c1O.Cl	> 1 mg/kg
CCC(CC)Oc1cc(CN(C)C)cc(OC(CC)CC)c1O.Cl	0.42 mg/kg
CCCCCCCNCc1cc(OC(C)C)c(O)c(OC(C)C)c1.Cl	> 1 mg/kg

Test system: Rattus norvegicus
Experiment: Hypotensive effect in anesthetized normotensive rat expressed as effective dose; No effect
Format: functional, organism-based
Settings: not given

SMILES	ED20
CCCCCNCc1cc(OC)c(O)c(OC)c1.Cl	inactive
CCCCCCNCc1cc(OC)c(O)c(OC)c1.Cl	inactive
CC(C)Oc1cc(CN(C)C)cc(OC(C)C)c1O.Cl	inactive
CCNCc1cc(OC)c(O)c(OC)c1.Cl	inactive
CCCCNCc1cc(OC)c(O)c(OC)c1.Cl	inactive
COc1cc(CN(C)C)cc(OC)c1O.Cl	inactive
CCN(CC)Cc1cc(OC)c(O)c(OC)c1.Cl	inactive
CC(C)Oc1cc(CN2CCN(CCO)CC2)cc(OC(C)C)c1O.Cl.Cl	inactive
COc1cc(CN(CC(C)C)CC(C)C)cc(OC)c1O.Cl	inactive
CNCc1cc(OC)c(O)c(OC)c1.Cl	inactive
CCCNCc1cc(OC)c(O)c(OC)c1.Cl	inactive
CCOc1cc(CN(C)C)cc(OCC)c1O.Cl	inactive
CCCN(CCC)Cc1cc(OC)c(O)c(OC)c1.Cl	inactive
CCCCN(CCCC)Cc1cc(OC)c(O)c(OC)c1.Cl	inactive

Species on record: Oryctolagus cuniculus
Experiment: Inhibition of iron-dependent peroxidation of rabbit vesicular membrane lipids (minimum test concentration that gave greater than 50% inhibition).
Format: functional
Settings: not given
Method in brief: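 Lipids from rabbit brain vesicular membranes were peroxidized in an iron-dependent system. Value is the minimum tested concentration giving ≥50% inhibition (μM), n = 3.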

SMILES	MIC
CCCCCNCc1cc(OC)c(O)c(OC)c1.Cl	> 100 µM
CCCCCCNCc1cc(OC)c(O)c(OC)c1.Cl	100 µM
CCCCCCCNCc1cc(OC)c(O)c(OC)c1.Cl	30 µM
CC(C)Oc1cc(CN(C)C)cc(OC(C)C)c1O.Cl	> 100 µM
CCNCc1cc(OC)c(O)c(OC)c1.Cl	> 100 µM
CCCCCCOc1cc(CN(C)C)cc(OCCCCCC)c1O.Cl	1 µM
CCN(CC)Cc1cc(OC)c(O)c(OC)c1.Cl	> 100 µM
CCCCCCCCNCc1cc(OC)c(O)c(OC)c1.Cl	10 µM
COc1cc(CN(CC(C)C)CC(C)C)cc(OC)c1O.Cl	30 µM
CNCc1cc(OC)c(O)c(OC)c1.Cl	> 100 µM
CCCCCNCc1cc(OC(C)C)c(O)c(OC(C)C)c1.Cl	30 µM
CCCOc1cc(CN(C)C)cc(OCCC)c1O.Cl	30 µM
CCCCCCCOc1cc(CN(C)C)cc(OC)c1O.Cl	2.3 µM
CN(C)Cc1cc(OC2CCCC2)c(O)c(OC2CCCC2)c1.Cl	10 µM
CCCCCOc1cc(CN(C)C)cc(OCCCCC)c1O.Cl	2.3 µM
CCCNCc1cc(OC)c(O)c(OC)c1.Cl	> 100 µM
CCOc1cc(CN(C)C)cc(OCC)c1O.Cl	100 µM
CCCN(CCC)Cc1cc(OC)c(O)c(OC)c1.Cl	> 100 µM
CCCCCCCNCc1cc(OC(C)C)c(O)c(OC(C)C)c1.Cl	10 µM
CCCCCCCOc1cc(CN(C)C)cc(OCCCCCCC)c1O.Cl	1 µM

Results, then the compound that gave them:

MIC	SMILES
> 100 µM	CCCCNCc1cc(OC)c(O)c(OC)c1.Cl
> 100 µM	COc1cc(CN(C)C)cc(OC)c1O.Cl
10 µM	CCCCOc1cc(CN(C)C)cc(OCCCC)c1O.Cl
5.3 µM	CCCCCCCCCNCc1cc(OC)c(O)c(OC)c1.Cl
> 100 µM	CC(C)Oc1cc(CN2CCN(CCO)CC2)cc(OC(C)C)c1O.Cl.Cl
3 µM (≈ 0.637 µg/mL)	CCCOC(=O)c1cc(O)c(O)c(O)c1 [PROPYL GALLATE]
30 µM	CCCCCN(CCCCC)Cc1cc(OC)c(O)c(OC)c1.Cl
2.3 µM	CCCCCCCOc1cc(CN2CCN(CCO)CC2)cc(OC)c1O.Cl.Cl
30 µM	CCCCCCCOc1c(O)cc(CN(C)C)cc1O.Cl
10 µM	CCC(CC)Oc1cc(CN(C)C)cc(OC(CC)CC)c1O.Cl
30 µM	CCCCCCCOc1c(O)cc(CN2CCN(CCO)CC2)cc1O.Cl.Cl
> 100 µM	CCCCN(CCCC)Cc1cc(OC)c(O)c(OC)c1.Cl

Test system: Rattus norvegicus
Experiment: Hypotensive effect in up to 0.1 mg/kg, slight pressor response (~16-17%) at 1 mg/kg
Format: functional, organism-based
Settings: not given

SMILES	ED20
CCCCCCCCNCc1cc(OC)c(O)c(OC)c1.Cl	Pressor
CCCCCCCCCNCc1cc(OC)c(O)c(OC)c1.Cl	Pressor

Test system: not listed separately
Experiment: Percent inhibition of 2,2'-azobis(2-amidinopropane)dihydrochloride induced decay of (R)-phycoerythrin fluorescence emission
Format: functional
Set-up: concentration or dose not given beside the values
Settings: dose or concentration not given here
Method in brief: as §1

SMILES	inhibition
CCCCCNCc1cc(OC)c(O)c(OC)c1.Cl	61.6%
CCCCCCNCc1cc(OC)c(O)c(OC)c1.Cl	65.2%
CC(C)Oc1cc(CN(C)C)cc(OC(C)C)c1O.Cl	69.3%
CCNCc1cc(OC)c(O)c(OC)c1.Cl	71.8%
CCCCNCc1cc(OC)c(O)c(OC)c1.Cl	62.4%
COc1cc(CN(C)C)cc(OC)c1O.Cl	69%
CCN(CC)Cc1cc(OC)c(O)c(OC)c1.Cl	66.7%
CCCCOc1cc(CN(C)C)cc(OCCCC)c1O.Cl	73.3%
CC(C)Oc1cc(CN2CCN(CCO)CC2)cc(OC(C)C)c1O.Cl.Cl	71.6%
COc1cc(CN(CC(C)C)CC(C)C)cc(OC)c1O.Cl	63.7%
CNCc1cc(OC)c(O)c(OC)c1.Cl	75.8%
CCCCCN(CCCCC)Cc1cc(OC)c(O)c(OC)c1.Cl	50.6%
CCCOc1cc(CN(C)C)cc(OCCC)c1O.Cl	91.8%
CN(C)Cc1cc(OC2CCCC2)c(O)c(OC2CCCC2)c1.Cl	74.3%
CCCCCOc1cc(CN(C)C)cc(OCCCCC)c1O.Cl	44.9%
CCC(CC)Oc1cc(CN(C)C)cc(OC(CC)CC)c1O.Cl	66.8%
CCCNCc1cc(OC)c(O)c(OC)c1.Cl	80.1%
CCOc1cc(CN(C)C)cc(OCC)c1O.Cl	71.6%
CCCN(CCC)Cc1cc(OC)c(O)c(OC)c1.Cl	63.7%
CCCCN(CCCC)Cc1cc(OC)c(O)c(OC)c1.Cl	66.6%

Test system: Rattus norvegicus
Experiment: Hypotensive effect in anesthetized normotensive rat expressed as effective dose; Study
Format: functional, organism-based
Settings: not given

SMILES	ED20
CN(C)Cc1cc(OC2CCCC2)c(O)c(OC2CCCC2)c1.Cl	Study
CCCCCOc1cc(CN(C)C)cc(OCCCCC)c1O.Cl	Study
